These results are taken from ChEMBL document CHEMBL3875192, “Synthesis and binding monitoring of a new nanomolar PAMAM-based matrix metalloproteinases inhibitor (MMPIs)” (Bioorg Med Chem, 2017).

Assay [1] deals with T1, Matrix metalloproteinase-9 (Homo sapiens, UniProt P14780). The assay is described as follows: Inhibition of MMP-9 catalytic domain (unknown origin).
Assay [2] concerns the target T2, Macrophage metalloelastase (Homo sapiens, UniProt P39900). Kind of assay: Binding affinity to 15N-enriched MMP-12 catalytic domain (unknown origin) at 0.2 mM by 2D 1H-15N HSQC NMR spectroscopy. An outline of the steps: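 Ligand was added from a DMSO-d₆ solution to a final 0.2 mM with 1% DMSO-d₆. Amide NH resonances were followed by sensitivity-enhanced 2D ¹H-¹⁵N HSQC, and spectral changes were the binding read-out.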
Target sequence in this assay (P39900 106-470 limits assumed): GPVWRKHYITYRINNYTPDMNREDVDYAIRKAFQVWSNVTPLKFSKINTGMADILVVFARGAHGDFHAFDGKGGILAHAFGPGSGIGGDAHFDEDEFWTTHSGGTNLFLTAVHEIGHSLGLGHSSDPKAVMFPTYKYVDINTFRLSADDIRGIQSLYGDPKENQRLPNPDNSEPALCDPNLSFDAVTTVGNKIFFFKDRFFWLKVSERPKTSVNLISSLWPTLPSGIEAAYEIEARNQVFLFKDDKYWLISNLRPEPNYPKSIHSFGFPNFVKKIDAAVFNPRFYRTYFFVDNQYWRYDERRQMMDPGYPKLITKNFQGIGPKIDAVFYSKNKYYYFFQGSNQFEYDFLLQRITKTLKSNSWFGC

Assay [3] addresses T3, Matrilysin (Homo sapiens, UniProt P09237).
T3 sequence (P09237 whole entry): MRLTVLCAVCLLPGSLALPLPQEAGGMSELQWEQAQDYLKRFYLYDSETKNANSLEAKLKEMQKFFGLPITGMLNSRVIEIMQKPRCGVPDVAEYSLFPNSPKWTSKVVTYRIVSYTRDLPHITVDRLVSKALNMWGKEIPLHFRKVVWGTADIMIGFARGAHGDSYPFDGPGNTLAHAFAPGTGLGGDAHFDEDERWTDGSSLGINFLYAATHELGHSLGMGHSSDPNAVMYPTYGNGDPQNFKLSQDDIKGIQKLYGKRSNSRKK
Kind of assay: Inhibition of MMP-7 (unknown origin) assessed as inhibition of hydrolysis of Mca-Pro-Leu-Gly-Leu-Dpa-Ala-Arg-NH2 substrate by fluorimetric assay.

Assay [4] concerns the target T4, Interstitial collagenase (Homo sapiens, UniProt P03956).
T4 sequence (P03956 whole entry): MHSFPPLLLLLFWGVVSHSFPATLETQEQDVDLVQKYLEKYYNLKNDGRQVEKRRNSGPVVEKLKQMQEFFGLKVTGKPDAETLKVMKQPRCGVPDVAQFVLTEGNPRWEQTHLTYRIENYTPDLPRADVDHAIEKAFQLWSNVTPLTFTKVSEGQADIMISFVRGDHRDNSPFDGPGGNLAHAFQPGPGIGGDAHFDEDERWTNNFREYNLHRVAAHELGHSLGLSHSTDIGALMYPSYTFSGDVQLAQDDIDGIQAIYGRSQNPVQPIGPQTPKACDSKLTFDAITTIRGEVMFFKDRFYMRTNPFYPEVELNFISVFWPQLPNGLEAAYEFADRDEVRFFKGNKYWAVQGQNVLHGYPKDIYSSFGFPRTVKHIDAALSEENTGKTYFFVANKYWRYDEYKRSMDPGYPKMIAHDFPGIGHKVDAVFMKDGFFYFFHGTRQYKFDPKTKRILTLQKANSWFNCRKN
Kind of assay: Inhibition of MMP-1 (unknown origin) assessed as inhibition of hydrolysis of Mca-Pro-Leu-Gly-Leu-Dpa-Ala-Arg-NH2 substrate by fluorimetric assay.

In assay [5] the target is 72 kDa type IV collagenase (Homo sapiens, UniProt P08253). The assay is described as follows: Inhibition of MMP-2 (unknown origin) assessed as inhibition of hydrolysis of Mca-Pro-Leu-Gly-Leu-Dpa-Ala-Arg-NH2 substrate by fluorimetric assay.
Assay [6] concerns the target T1, Matrix metalloproteinase-9. Kind of assay: Inhibition of human recombinant MMP-9 catalytic domain (112 to 445 residues) expressed in Escherichia coli assessed as inhibition of hydrolysis of Mca-Pro-Leu-Gly-Leu-Dpa-Ala-Arg-NH2 substrate by fluorimetric assay. The procedure, abridged:
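Inhibition constant toward MMP-9 was determined fluorimetrically by monitoring hydrolysis of the quenched peptide substrate Mca-Pro-Leu-Gly-Leu-Dpa-Ala-Arg-NH₂.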

For assay [7], the target named is T2, Macrophage metalloelastase. Kind of assay: Inhibition of MMP-12 catalytic domain (unknown origin) assessed as inhibition of hydrolysis of Mca-Pro-Leu-Gly-Leu-Dpa-Ala-Arg-NH2 substrate by fluorimetric assay.
Target sequence in this assay (P39900 whole entry, the tested form may be a part): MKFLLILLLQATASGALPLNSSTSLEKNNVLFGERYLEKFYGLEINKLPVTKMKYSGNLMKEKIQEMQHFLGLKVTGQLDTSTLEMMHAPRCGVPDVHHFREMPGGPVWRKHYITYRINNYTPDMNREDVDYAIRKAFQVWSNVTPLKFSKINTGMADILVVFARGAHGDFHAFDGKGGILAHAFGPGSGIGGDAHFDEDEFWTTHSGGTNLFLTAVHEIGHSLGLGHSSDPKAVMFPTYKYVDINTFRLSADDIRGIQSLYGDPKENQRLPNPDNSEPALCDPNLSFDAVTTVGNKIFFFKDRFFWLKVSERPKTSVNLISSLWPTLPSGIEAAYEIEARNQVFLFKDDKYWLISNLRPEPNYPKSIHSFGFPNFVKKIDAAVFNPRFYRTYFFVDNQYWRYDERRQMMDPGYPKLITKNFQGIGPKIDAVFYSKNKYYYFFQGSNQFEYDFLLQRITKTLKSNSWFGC
Assay [8] deals with T2, Macrophage metalloelastase. The assay is described as follows: Binding affinity to MMP-12 catalytic domain (unknown origin) assessed as hydrodynamic radius by dynamic light scattering method. The procedure, abridged: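 Samples in glass tubes sat in a thermostatic cell filled with decahydronaphthalene for refractive-index matching. Cumulant fitting of the light-scattering data gave the diffusion coefficient of the complexes, and the average hydrodynamic radius came from the Stokes–Einstein relation assuming spherical particles.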
Target sequence in this assay (P39900 106-470 limits assumed): as the sequence (P39900 106-470 limits assumed) above

For assay [9], the target named is Collagenase 3 (Homo sapiens, UniProt P45452). Kind of assay: Inhibition of MMP-13 (unknown origin) assessed as inhibition of hydrolysis of Mca-Pro-Leu-Gly-Leu-Dpa-Ala-Arg-NH2 substrate by fluorimetric assay.

Active and inactive are the calls of the source. The calls are words filed in the database; no cut-off is given here.

T1 sequence (P14780 whole entry, the tested form may be a part): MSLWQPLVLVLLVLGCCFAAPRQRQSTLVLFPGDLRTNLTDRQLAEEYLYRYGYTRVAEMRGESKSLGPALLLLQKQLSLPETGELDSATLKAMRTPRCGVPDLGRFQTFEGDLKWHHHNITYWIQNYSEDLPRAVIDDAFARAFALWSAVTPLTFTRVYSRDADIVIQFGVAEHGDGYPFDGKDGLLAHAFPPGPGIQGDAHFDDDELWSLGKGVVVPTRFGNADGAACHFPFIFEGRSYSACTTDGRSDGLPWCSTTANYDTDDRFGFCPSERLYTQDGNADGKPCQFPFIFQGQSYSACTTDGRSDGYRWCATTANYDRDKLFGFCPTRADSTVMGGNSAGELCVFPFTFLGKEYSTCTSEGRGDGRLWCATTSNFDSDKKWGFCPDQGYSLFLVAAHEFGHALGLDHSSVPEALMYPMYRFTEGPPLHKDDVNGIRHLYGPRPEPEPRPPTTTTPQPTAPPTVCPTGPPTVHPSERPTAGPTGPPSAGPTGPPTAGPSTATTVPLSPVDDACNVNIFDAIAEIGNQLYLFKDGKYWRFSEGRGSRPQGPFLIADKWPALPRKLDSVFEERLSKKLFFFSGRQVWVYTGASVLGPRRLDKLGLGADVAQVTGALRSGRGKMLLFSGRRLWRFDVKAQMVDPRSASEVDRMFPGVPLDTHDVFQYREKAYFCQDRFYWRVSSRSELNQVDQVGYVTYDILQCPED
Sequence of 72 kDa type IV collagenase (P08253 whole entry, the tested form may be a part): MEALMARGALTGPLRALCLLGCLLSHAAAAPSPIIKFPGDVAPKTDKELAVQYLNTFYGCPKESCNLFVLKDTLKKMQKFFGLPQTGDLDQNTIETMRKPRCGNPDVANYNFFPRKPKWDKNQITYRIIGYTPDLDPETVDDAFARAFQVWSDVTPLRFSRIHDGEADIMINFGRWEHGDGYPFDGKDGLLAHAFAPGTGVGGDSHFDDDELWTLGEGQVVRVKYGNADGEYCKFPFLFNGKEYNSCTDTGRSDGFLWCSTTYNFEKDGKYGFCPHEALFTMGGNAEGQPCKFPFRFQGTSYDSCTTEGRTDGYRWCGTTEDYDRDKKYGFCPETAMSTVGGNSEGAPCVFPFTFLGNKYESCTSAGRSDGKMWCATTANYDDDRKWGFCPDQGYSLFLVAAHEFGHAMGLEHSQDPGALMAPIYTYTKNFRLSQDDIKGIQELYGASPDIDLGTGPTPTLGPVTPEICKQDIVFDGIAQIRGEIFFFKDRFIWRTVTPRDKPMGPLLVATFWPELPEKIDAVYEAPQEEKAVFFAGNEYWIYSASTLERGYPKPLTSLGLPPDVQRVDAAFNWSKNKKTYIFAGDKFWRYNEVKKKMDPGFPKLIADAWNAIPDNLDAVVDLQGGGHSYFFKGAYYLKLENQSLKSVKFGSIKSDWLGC

For `COc1ccc(S(=O)(=O)N(CCNC(=O)CCCCC(=O)NCCNC(=O)CCN(CCNC(=O)OC(C)(C)C)CCC(=O)NCCNC(=O)CCCCC(=O)NCCN([C@H](CO)C(=O)NO)S(=O)(=O)c2ccc(OC)cc2)[C@H](CO)C(=O)NO)cc1`, affinity in assay [1] was put at a Ki of 289 nM.
Consider `COc1ccc(S(=O)(=O)N(CCCCCNC(=O)CCCCC(=O)NCCNC(=O)CCN(CCNC(=O)OC(C)(C)C)CCC(=O)NCCNC(=O)CCCCC(=O)NCCCCCN([C@H](CO)C(=O)NO)S(=O)(=O)c2ccc(OC)cc2)[C@H](CO)C(=O)NO)cc1`, for which the result in assay [2] was Active. Moreover, the Ki in [3] was found to be 3760 nM; in [4], 143 nM; in assay [5], 15.9 nM; in [6], 18 nM; in assay [7], 23 nM; in assay [9] it was 57.5 nM. In [8], the Activity was 3 nm.
For `COc1ccc(S(=O)(=O)N(CC(=O)NO)CC(C)C)cc1`, in [8], the Activity is 2.1 nm.
